Screening results: PubChem BioAssay, several laboratories
Dynein cargo inh: dynein cargo transport inhibition; 3617.4 mouse cells, GR-EGFP nuclear translocation imaging; test concentration mostly 20 µM; stimulated with dexamethasone, 1 µM; stronger effect = lower value; z-score, hits read low; 0.47% of 220,000 active; AID 1381;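 active means plate z-score of nuclear minus cytoplasmic receptor signal below a set negative limit, without overly bright fluorescence or cell loss, cut at about -3.5 in these data, passing the limit was not always enough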;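 further: z-score of nuclear minus cytoplasmic ring GR-EGFP intensity difference per well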
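medium = tetracycline-free induction medium containing charcoal-stripped FBS | also added = 1.0 µM final dexamethasone stimulus | schedule = 48 h induction, 1 h compound, 30 min dex at 37 °C | technique = fixed, Hoechst-stained cells imaged at 10x for EGFP | measure = GR-EGFP nuclear translocation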
TNF death inh: TNF-alpha cell death inhibition in Jurkat FADD-/- cells; Jurkat FADD-/- TNF necroptosis rescue, ATP luminescence, 24 h; 0 = TNF only, 100 = no-TNF cells; activation (protection from cell death), % at 10 µM; 0.068% of 220,000 active; AID 463075;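 active means activation, meaning protection from cell death, of at least 50% relative to plate controls; inactive means activation below 50%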;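 further: necroptosis triggered by 40 ng/mL TNF-alpha added together with compound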
Autophagy mod: alters autophagy in cells; MEF GFP-LC3 puncta imaging; test concentration mostly 10 µM; calls only at 10 µM (by protocol); 0.98% of 190,000 active;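 active means percentage of spot-positive cells more than 3 SD above its plate mean, without a fluorescence outlier flag or 80% toxicity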;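 further: spot-positive cell cutoff set from DMSO-treated cells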
Mdm2 ligase inh: inhibitors of human Mdm2 E3 ubiquitin ligase; Q00987; cell-based MDM2 ubiquitination luciferase reporter, 2 h; 0 = plate control, 100 = twice control, blank-subtracted; signal enhancement, % at 5 µM; 0.11% of 210,000 active;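 active means signal enhancement of 30% or more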;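 further: luminescence tracks abundance of the self-degrading MDM2-luciferase fusion protein; higher signal means inhibition of MDM2 E3 ligase activity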
Target sequence (Q00987 whole entry, looked up, the tested form may be a part): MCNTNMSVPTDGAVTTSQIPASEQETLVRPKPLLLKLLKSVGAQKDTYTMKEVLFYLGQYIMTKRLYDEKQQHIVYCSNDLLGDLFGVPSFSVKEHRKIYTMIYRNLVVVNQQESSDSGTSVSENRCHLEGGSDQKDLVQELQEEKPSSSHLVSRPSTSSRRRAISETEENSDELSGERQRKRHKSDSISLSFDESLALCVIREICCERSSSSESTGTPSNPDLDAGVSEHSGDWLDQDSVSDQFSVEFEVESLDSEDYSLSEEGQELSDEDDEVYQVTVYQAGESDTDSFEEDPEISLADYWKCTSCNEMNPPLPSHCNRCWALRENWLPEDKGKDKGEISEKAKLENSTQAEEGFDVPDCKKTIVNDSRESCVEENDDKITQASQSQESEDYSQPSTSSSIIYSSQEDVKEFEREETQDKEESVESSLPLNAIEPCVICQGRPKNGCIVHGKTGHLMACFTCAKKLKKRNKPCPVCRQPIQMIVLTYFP
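Test system: mammalian cells stably expressing self-ubiquitinating, self-degrading MDM2 E3–luciferase fusion; Amount: 2000 cells in each well; Medium: DMEM; Schedule: 4 h settle plus 2 h compound, 37 °C; Technique: SteadyLite luciferase luminescence after 15 min room-temperature reagent incubation; Benchmarks: plate control and blank wells.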
zVAD death inh: blocks zVAD induced death of L929 cells. 0.38% of 220,000 active. viability rescue, % at 10 µM. L929 zVAD necroptosis rescue, ATP luminescence, 24 h; with zVAD 60 µM;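 active means activation, scaled between plate controls, above about 75%, limit read from the data; inactive means activation under that limit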;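 further: 0% = zVAD with DMSO and 100% = DMSO alone without zVAD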
zVAD death conf: confirmed blocker of zVAD induced death in L929 cells; shares compounds with zVAD death inh; L929 zVAD-induced necroptosis rescue, ATP luminescence, 24 h; activation (protection from necroptosis), % at 10 µM; 16% of 760 active;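 active means mean protection from necroptosis of at least 50% over duplicate tests; inactive means mean protection below 50%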;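 further: 0% = cells with zVAD alone and 100% = vehicle cells without zVAD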
The depositor's hits bear a star; i = inactive; nt = not tested or not shown. Shown are actives, neighbours in structure and some others; about 1.8% of the full set was active somewhere.

SMILES | Dynein cargo inh | TNF death inh | Autophagy mod | Mdm2 ligase inh | zVAD death inh | zVAD death conf
COc1ccc(S(=O)(=O)CC2(O)CCN(C(=O)CC(C)C)CC2)cc1 | 0.27 | 1 | i | -2 | 0 | nt
O=C(COC(=O)c1ccc(O)cc1)Nc1ccc(Cl)cc1 | 0.012 | 2 | i | -8 | 78* | 21
CC(C)/C=N/NC(=O)c1ccc(Cl)cc1 | 0.14 | 1 | i | 10 | 0 | nt
Cc1ccc(C)c(S(=O)(=O)Nc2ccc(O)c(Sc3ncn[nH]3)c2)c1 | 0.87 | 0 | nt | 0 | 0 | nt
CCNC(=O)c1c(O)c2ccccc2[nH]c1=O | -0.055 | 55* | i | -8 | 76* | 2
COC(=O)c1c(C)[nH]c(C(=O)OCc2ccc(F)cc2)c1C | -1.3 | 1 | i | -18 | 79* | 3
CCOC(=O)CCC(=O)NNC(=O)c1ccc(NC(=O)c2ccccc2)cc1 | -0.34 | -1 | i | -2 | 75* | 12
Cc1ccc(C(=O)Nc2ccccc2C(=O)N2CCOCC2)cc1[N+](=O)[O-] | -0.083 | 1 | i | -5 | 1 | nt
Cc1ccc(C(=O)c2cc([N+](=O)[O-])ccc2N2CCCCC2)cc1 | 0.56 | -4 | i | -4 | -1 | nt
Cc1cc(NC(=O)CN(C)S(=O)(=O)c2cccc(Cl)c2)no1 | 0.61 | 1 | i | -9 | 3 | nt
Cc1cc(C)cc(NC(=O)Nc2ccc(N3CCCCC3)cc2)c1 | 0.34 | 2 | nt | -10 | 77* | 34
O=C(O)CN1C(=O)c2ccc(Oc3ccc4c(c3)C(=O)N(CC(=O)O)C4=O)cc2C1=O | 0.94 | 6 | nt | -8 | 0 | nt
O=C(Cc1ccc(-n2cnnn2)cc1)NC12CC3CC(CC(C3)C1)C2 | -0.25 | 0 | i | -11 | 86* | 35
CCOc1ccc(-n2c(N)c(C(=O)NCc3ccco3)c3nc4ccccc4nc32)cc1 | -0.85 | -3 | i | -4 | 0 | nt
N#C/C(=C(/O)COC(=O)CCc1ccc(S(=O)(=O)N2CCOCC2)cc1)c1nc2ccccc2[nH]1 | -1.1 | 9 | i | nt | 78* | 13
O=C(c1cccnc1)C1CCCN(Cc2nc(Cc3ccccc3)no2)C1 (stereo unspecified) | -0.29 | 1 | i | -4 | 2 | nt
Cc1ccc(NC(=O)CSc2ccc(-c3cccnc3)nn2)cc1Cl | -0.83 | 1 | i | 26 | 82* | 1
CCCCn1c(SCC(=O)NCc2ccco2)nc2c(sc3ccccc32)c1=O | -1.3 | -1 | i | -4 | -1 | nt
Cn1nnnc1SCc1ccc(Cl)cc1 | 0.15 | 32 | i | -21 | 83* | 8
N#Cc1ccsc1NC(=O)CSc1nnnn1-c1ccc(O)cc1 | 0.064 | 2 | i | 3 | 76* | 41
Cc1ccc(-c2nc(Nc3ccccc3)n[nH]2)cc1 | -0.87 | 12 | i | -44 | 77* | 77*
COc1ccc(/C=N/Nc2ncc(Br)cn2)c(OC)c1 | 0.95 | 20 | i | -18 | 85* | 1
O=C(CSc1nnc(COc2ccccc2Cl)o1)NC(=O)NC1CCCC1 | -0.27 | -5 | i | 0 | 87* | 35
COc1ccc(NC(=O)NC23CC4(C)CC(C)(CC(C)(C4)C2)C3)cc1 | 0.5 | 4 | i | -10 | 76* | 39
CCOC(=O)N1CCN(c2cccc(C)c2C)CC1 | -0.66 | -3 | i | 1 | nt | nt
SMILES | Dynein cargo inh | TNF death inh | Autophagy mod | Mdm2 ligase inh | zVAD death inh | zVAD death conf
O=C(N/N=C/C=C/c1ccccc1)c1cc(C2CC2)[nH]n1 | -0.66 | 8 | nt | -13 | 77* | 4
CCN(c1ccccc1)S(=O)(=O)c1ccc(Oc2ccc(-n3ccnc3)cc2)nc1 | -0.73 | 1 | i | -2 | 87* | 1
COc1ccc(/C=C/C(=O)c2ccc[nH]2)cc1OC | 0.3 | 20 | i | -6 | 89* | 42
CSc1nc(C)c(C(=O)C[n+]2ccccc2)cc1C#N | -0.033 | 4 | nt | -6 | 0 | nt
CCN(c1ccccc1)S(=O)(=O)c1ccc(C(=O)NCCCn2ccnc2)cc1 | -0.21 | 0 | i | -5 | 1 | nt
O=C1ON=C(c2cccc([N+](=O)[O-])c2)/C1=C/c1ccc(O)cc1 | -1.5 | -1 | i | -7 | -1 | nt
CN(C)C(=O)c1ccc(-c2nnc(NCc3ccccc3)c3ccccc23)cc1 | 0.0023 | 2 | i | 1 | 75* | 36
C/C(=N\OCc1ccc(C#N)cc1)c1cc2ccccc2o1 | -0.11 | 1 | nt | nt | 78* | 1
O=C(NNC1CC(=O)N(c2ccccc2)C1=O)c1ccc(COc2ccccc2Cl)o1 (stereo unspecified) | 0.22 | 0 | i | -1 | 0 | nt
Cc1ccc(S(=O)(=O)N2CCCC2C(=O)NCc2ccc3c(c2)OCO3)cc1 (stereo unspecified) | -0.11 | 0 | i | -8 | 1 | nt
CCOc1ccc(NC(=O)Nc2ccc3nccnc3c2)cc1 | -0.75 | -4 | i | -24 | 92* | 1
Cc1ccc(S(=O)(=O)NC(CC(=O)NCC2CCCO2)c2ccccc2)cc1 (stereo unspecified) | -0.56 | 0 | i | 2 | 1 | nt
S=c1[nH]nc(-c2ccncc2)n1/N=C/C(Cl)=C\c1ccccc1 | -1.9 | 2 | i | -10 | 85* | 5
COc1cccc(/C=C/C(=O)Nc2ccccc2N2CCOCC2)c1 | 1.3 | 1 | i | -10 | 1 | nt
Cc1ccc(NC(=O)COC(=O)c2ccc3c(c2)NC(=O)C2CCCN32)cc1 (stereo unspecified) | -0.89 | -2 | i | -18 | 83* | 48
O=C(Nc1ccc(-c2nnc(-c3ccccc3)o2)cc1)C(F)(F)F | 1.8 | -2 | i | -18 | 1 | nt
O=C(CN1CCc2ccccc2C1)NC1CCCC1 | 0.012 | 1 | i | -9 | 0 | nt
Cc1ccc(Cn2ncc3c(N4CCN(C5CCCC5)CC4)ncnc32)cc1 | -0.49 | 1 | i | -9 | -1 | nt
CCOc1ccccc1-n1c(SCC(=O)Nc2ccc(CC)cc2)nc2n[nH]c(C)c2c1=N | 1.6 | -3 | i | -5 | 80* | 43
COC(=O)c1ccc(NC(=O)Nc2cccc(F)c2)cc1 | 0.26 | 3 | i | -28 | 8 | nt
O=C(OCn1ncc(Cl)c(Cl)c1=O)c1cccc(C(F)(F)F)c1 | -1.3 | -17 | i | 10 | 99* | 21
COC(=O)c1ccc(/C=N/Nc2nc(-c3ccc(C)cc3)cs2)cc1 | -0.83 | 1 | i | -12 | 1 | nt
CCOC(=O)c1[nH]ncc1CN1CCN(Cc2ccccc2)C(CCO)C1 (stereo unspecified) | -0.018 | -1 | i | -11 | 0 | nt
O=C(NNc1cccc(Cl)n1)C1CC1 | -0.65 | 0 | i | -20 | 1 | nt
Cc1nc2ccccc2c(=O)n1/N=C/c1cn[nH]c1-c1ccccc1 | -0.13 | -4 | nt | -12 | 1 | nt
CCCOC(=O)c1ccc(Oc2coc3c(CN(CC)CC)c(O)ccc3c2=O)cc1 | -0.35 | 0 | i | -1 | nt | nt
